From ChEMBL document CHEMBL4265908, “Structure-activity and structure-property relationships of novel Nrf2 activators with a 1,2,4-oxadiazole core and their therapeutic effects on acetaminophen (APAP)-induced acute liver injury” (Eur J Med Chem, 2018)
Calls of active or inactive are those of the source. The rule behind the calls is not given here.

Experiments:
[1] = molecular target: T1, Nuclear factor erythroid 2-related factor 2 (Homo sapiens) (UniProt Q16236); assay: Activation of Nrf2 in human HepG2-ARE-C8 cells assessed as induction of ARE-mediated luciferase activity at 0.01 uM after 24 hrs by luciferase reporter gene assay relative to control; assay type: cell-based
T1 sequence (whole entry): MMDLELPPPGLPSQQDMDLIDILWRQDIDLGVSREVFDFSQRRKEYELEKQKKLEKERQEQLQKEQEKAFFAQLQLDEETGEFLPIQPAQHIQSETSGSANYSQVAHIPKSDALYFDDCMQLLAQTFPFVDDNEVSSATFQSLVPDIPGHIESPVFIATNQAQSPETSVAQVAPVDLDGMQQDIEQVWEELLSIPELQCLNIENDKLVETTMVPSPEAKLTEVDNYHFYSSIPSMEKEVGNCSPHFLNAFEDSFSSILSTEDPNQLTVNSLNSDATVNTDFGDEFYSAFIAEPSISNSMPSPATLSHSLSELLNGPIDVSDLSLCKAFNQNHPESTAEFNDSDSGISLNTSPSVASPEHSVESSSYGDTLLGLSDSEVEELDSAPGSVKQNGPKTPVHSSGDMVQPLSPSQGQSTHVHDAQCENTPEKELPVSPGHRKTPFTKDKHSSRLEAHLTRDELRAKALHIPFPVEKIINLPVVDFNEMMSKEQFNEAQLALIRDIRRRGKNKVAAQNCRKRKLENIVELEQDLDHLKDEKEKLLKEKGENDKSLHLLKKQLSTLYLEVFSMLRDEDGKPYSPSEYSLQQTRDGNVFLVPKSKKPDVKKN
How it was run: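 HepG2-ARE-C8 cells stably carrying ARE-luciferase, grown in DMEM with 10% FBS at 37 °C and 5% CO2. Seeded at 5 × 10^4 cells/well, left overnight, then given compound diluted from a 10 mM DMSO stock for 24 h. Cells lysed and luciferase read as RLU. Inductivity = (RLUtest − RLUblank)/(RLUcontrol − RLUblank), with DMSO as control. Mean ± SEM of three experiments.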

Mus musculus [2] = assay: In vivo activation of Nrf2 in APAP-induced liver injury in C57BL/6 mouse assessed as increase in NQO1 protein expression level at 10 to 100 mg/kg, ip administered for 7 consecutive days followed by APAP challenge 1 hr post last compound dose and measured after 24 hrs by Western blot analysis; assay type: functional, organism-based
How it was run: (§1)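 Female C57BL/6 mice (20–25 g, n = 10/group) received 10, 50 or 100 mg/kg/day ip in saline for 7 days. One hour after the last dose they received APAP 300 mg/kg in saline. Killed 24 h later. Serum ALT/AST by kit. Liver homogenates (pH 7.0 phosphate) used for GSH (A420, μmol/g protein), GST (A412, U/mg protein) and SOD. Liver also analyzed by western blot (β-actin normalized), qRT-PCR (GAPDH normalized) and H&E.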

[3] = molecular target: T1, Nuclear factor erythroid 2-related factor 2 (Homo sapiens); assay: Activation of Nrf2 in human LO2 cells assessed as increase in NQO1 mRNA expression level by qRT-PCR analysis; assay type: cell-based
How it was run: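 LO2 cells in DMEM with 10% FBS were exposed to 0, 2.5, 5, 10, 20 or 40 μM compound for 12 h. Transcripts measured by qRT-PCR: 40 cycles of 95 °C for 5 s and 60 °C for 30 s. Normalized to GAPDH and expressed as fold over the untreated control. Mean ± SD, n = 3.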

Mus musculus [4] = assay: Hepatoprotective activity against APAP-induced liver injury in C57BL/6 mouse assessed as reduction in serum ALT levels administered ip for 7 consecutive days followed by APAP challenge 1 hr post last compound dose and measured after 24 hrs; assay type: functional, organism-based; how it was run: as §1
Mus musculus [5] = assay: Hepatoprotective activity against APAP-induced liver injury in C57BL/6 mouse assessed as reduction in serum AST levels administered ip for 7 consecutive days followed by APAP challenge 1 hr post last compound dose and measured after 24 hrs; assay type: functional, organism-based; how it was run: as §1

Activity [1]: 2.75 | Activity [3]: Dose-dependent effect
Compound: Cc1ccc(-c2noc(-c3ccc(F)c(F)c3)n2)cn1
Activity (Mus musculus [2]): Active | Activity (Mus musculus [4]): Dose-dependent effect | Activity (Mus musculus [5]): Dose-dependent effect
